Results collected from several papers.
Each line is one published result; the experiments were not run side by side.
TAOK2: Serine/threonine-protein kinase TAO2 (TAOK2, Homo sapiens, UniProt Q9UL54)
PIK3C2A: Phosphatidylinositol 4-phosphate 3-kinase C2 domain-containing subunit alpha (PIK3C2A, Homo sapiens, UniProt O00443)

SMILES | target | assay | test system | conditions | quantity | value
Nc1ncc(-c2nc(N3CCOCC3)nc(N3CCOCC3)n2)c(C(F)F)n1 | Serine/threonine-protein kinase RIO2 (RIOK2, Homo sapiens, UniProt Q9BVS4) | binding, competition with immobilised ligand | – | 10 µM | remaining binding | 51%
Cn1cc(-c2cccc(N3CCc4c(sc5c4CC(C)(C)C5)C3=O)c2CO)cc(Nc2ccncn2)c1=O | Serine/threonine-protein kinase PAK 3 (PAK3, Homo sapiens, UniProt O75914) | enzyme activity, inhibitor | – | 1 µM | inhibition | -3%
CCCCCc1cc(O)c(C/C=C(\C)CCC=C(C)C)c(O)c1 | Polyunsaturated fatty acid lipoxygenase ALOX12 (ALOX12, Homo sapiens, UniProt P18054) | enzyme activity in cells, inhibitor | PMNL | 10 µM | remaining activity | 152%
COc1ncccc1-c1cnn2ccc(N3CCN(C(=O)OC(C)C)CC3)nc12 | TAOK2 | binding, competition with immobilised ligand | – | 1 µM | remaining binding | 64%
C#Cc1n[nH]c2c(-c3cn([C@@H](C)c4ccccc4)c(=O)[nH]c3=O)cc(F)cc12 | Mitogen-activated protein kinase 14 (MAPK14, Homo sapiens, UniProt Q16539) | enzyme activity, inhibitor | – | 0.1 µM | inhibition | 2.1%
COc1cc(Nc2ncc(F)c(Nc3ccc4c(n3)NC(=O)C(C)(C)O4)n2)cc(OC)c1OC | TAOK2 | binding | – | 10 µM | inhibition | 88%
C#Cc1n[nH]c2c(-c3cn(C(C)c4ccccn4)c(=O)[nH]c3=O)cc(F)cc12 (centres unmarked) | PIK3C2A | enzyme activity, inhibitor | – | 1 µM | inhibition | 8.9%
Cc1nn(C)cc1-c1nc2c(N3CCN(Cc4ccc(Cl)cc4)CC3)c(Cl)cnc2[nH]1 | Cyclin-dependent kinase 14 (CDK14, Homo sapiens, UniProt O94921) | binding, competition with immobilised ligand | – | 1 µM | remaining binding | 100%
CCN(CC)CCCC[C@H](NC(=O)[C@H](CC(C)C)NC(=O)[C@H](C)NC(=O)[C@H](Cc1ccccc1)NC(=O)c1ccc(C(C)(C)C)cc1)C(=O)N[C@@H](CO)C(=O)OC | Nociceptin receptor (OPRL1, Homo sapiens, UniProt P41146) | ligand displacement, radioligand | – | 10 µM | remaining binding | 76.8%
O=C(Nc1cccnn1)N1CCN([C@@H]2CCOc3cc(C(F)(F)F)ccc32)CC1 | Apelin receptor (APLNR, Homo sapiens, UniProt P35414) | ligand displacement | – | 20 µM | inhibition | -1%
Cn1cc(-c2cc(F)cc(N3CCn4c(cc5c4CCCC5)C3=O)c2CO)cc(Nc2ccc(N3CCN(C4COC4)CC3)cn2)c1=O | PIK3C2A | enzyme activity, inhibitor | – | 0.1 µM | inhibition | -2%
